The source made the active and inactive calls. No cut-off for these calls is given here.

The source of these data is ChEMBL document CHEMBL4414568, “Development of Novel Irreversible Pyruvate Kinase M2 Inhibitors” (J Med Chem, 2019).

One assay deals with NCI-H157. Put plainly: Antiproliferative activity against human NCI-H157 cells assessed as reduction in cell viability incubated for 24 hrs by MTT assay. The format is functional, cell-based. The following applies: NCI-H157, 24 h. The method in brief: (§1)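 Cells seeded at 3,500 per well in 10% FBS and left overnight, then exposed to test agent or vehicle in 5% FBS for 24 h. MTT added for 1 h, then medium swapped for DMSO and absorbance read at 560 nm. Viability given as percent of vehicle-treated control. Run in triplicate.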
On the technique in general: Tetrazolium dyes change colour on reduction, which living cells bring about.

In assay [1] the target is L-lactate dehydrogenase A chain (Homo sapiens) (UniProt P00338). Put plainly: Binding affinity to LDHA in human PC9 cells incubated for 1 hr by ABPP-SILAC assay. The assay is classed as cell-based. The method in brief:
(§2)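 PC-9 cells passaged at least six times in SILAC DMEM with 10% dialyzed FBS plus 100 µg/mL light or 13C/15N-labeled Arg/Lys. Heavy cells got ABPP probe (1 µM) and light cells DMSO, 1 h at 37 °C. Cells mixed 1:1, sonicated, spun at 100,000g, protein normalized to 1 mg/mL. Click biotin-azide, streptavidin bead pulldown 16 h at 4 °C, SDS-PAGE, on-bead trypsin digestion, LC-MS/MS.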

Assay [2] concerns the target T1, Pyruvate kinase PKM (Homo sapiens, UniProt P14618). In words: Inhibition of PKM2 in human PC9 cells assessed as down regulation of EGFR expression incubated for 24 hrs by Western blot analysis. The assay is classed as cell-based. The method in brief:
(§3)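 PC-9 cells seeded at 5 × 10^5 cells/mL; after 24 h given 0–1 µM compound or DMSO for 24 h. Lysates run on 10% SDS-PAGE, transferred to nitrocellulose, probed for PKM2, EGFR, p-STAT3, STAT3, p-β-catenin, β-catenin and β-actin with HRP secondaries, ECL detection.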

The subject of assay [3] is PC-9. In words: Down regulation of PKM2 expression in human PC9 cells incubated for 24 hrs by Western blot analysis. The assay is classed as functional, cell-based. In a few lines:
as §3
A general note: A western blot detects proteins with antibodies after separation by electrophoresis.

The next assay relates to NCI-H460. Put plainly: Antiproliferative activity against human H460 cells expressing wild type EGFR assessed as reduction in cell viability incubated for 24 hrs by MTT assay. The following applies: NCI-H460, 24 h. The format is functional, cell-based. In a few lines: as §1
The target of assay [4] is T2, Malonate--CoA ligase ACSF3, mitochondrial (Homo sapiens) (UniProt Q4G176).
T2 sequence (whole entry): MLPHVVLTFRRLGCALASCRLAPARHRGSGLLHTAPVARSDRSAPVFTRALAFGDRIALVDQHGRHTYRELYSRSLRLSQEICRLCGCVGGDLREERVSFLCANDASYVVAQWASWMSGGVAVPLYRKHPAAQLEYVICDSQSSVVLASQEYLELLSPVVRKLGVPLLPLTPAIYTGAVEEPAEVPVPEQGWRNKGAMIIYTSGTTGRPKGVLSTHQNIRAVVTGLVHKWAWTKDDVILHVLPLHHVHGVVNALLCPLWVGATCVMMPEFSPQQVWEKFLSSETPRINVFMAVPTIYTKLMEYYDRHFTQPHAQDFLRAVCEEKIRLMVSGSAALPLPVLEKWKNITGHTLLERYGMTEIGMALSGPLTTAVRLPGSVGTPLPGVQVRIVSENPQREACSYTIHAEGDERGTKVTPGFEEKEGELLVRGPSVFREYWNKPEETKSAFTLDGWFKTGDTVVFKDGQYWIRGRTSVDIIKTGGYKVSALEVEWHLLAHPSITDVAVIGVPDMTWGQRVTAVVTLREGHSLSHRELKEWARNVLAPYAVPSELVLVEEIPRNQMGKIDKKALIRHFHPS
Put plainly: Binding affinity to ACSF3 in human PC9 cells incubated for 1 hr by ABPP-SILAC assay. The assay is classed as cell-based. In a few lines: as §2

Assay [5] addresses T1, Pyruvate kinase PKM. Put plainly: Binding affinity to recombinant human N-terminal His6-tagged PKM2 expressed in Escherichia coli BL21 (DE3) assessed as Cys317-adduct formation by NanoLC-MS/MS analysis. In a few lines: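 In-house His-tag PKM2 from E. coli BL21(DE3), purified by Ni-NTA then Superdex 200, treated with compound. Reduced with 30 mM DTT at 37 °C for 1 h, alkylated with 30 mM iodoacetamide for 1 h in the dark, trypsin 1:30 w/w overnight at 37 °C. Digests from 6 experiments pooled, 48 nanoLC-MS/MS runs in data-dependent mode, Orbitrap MS1.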

Assay [6] deals with T3, ATP-citrate synthase (Homo sapiens) (UniProt P53396).
T3 sequence (whole entry): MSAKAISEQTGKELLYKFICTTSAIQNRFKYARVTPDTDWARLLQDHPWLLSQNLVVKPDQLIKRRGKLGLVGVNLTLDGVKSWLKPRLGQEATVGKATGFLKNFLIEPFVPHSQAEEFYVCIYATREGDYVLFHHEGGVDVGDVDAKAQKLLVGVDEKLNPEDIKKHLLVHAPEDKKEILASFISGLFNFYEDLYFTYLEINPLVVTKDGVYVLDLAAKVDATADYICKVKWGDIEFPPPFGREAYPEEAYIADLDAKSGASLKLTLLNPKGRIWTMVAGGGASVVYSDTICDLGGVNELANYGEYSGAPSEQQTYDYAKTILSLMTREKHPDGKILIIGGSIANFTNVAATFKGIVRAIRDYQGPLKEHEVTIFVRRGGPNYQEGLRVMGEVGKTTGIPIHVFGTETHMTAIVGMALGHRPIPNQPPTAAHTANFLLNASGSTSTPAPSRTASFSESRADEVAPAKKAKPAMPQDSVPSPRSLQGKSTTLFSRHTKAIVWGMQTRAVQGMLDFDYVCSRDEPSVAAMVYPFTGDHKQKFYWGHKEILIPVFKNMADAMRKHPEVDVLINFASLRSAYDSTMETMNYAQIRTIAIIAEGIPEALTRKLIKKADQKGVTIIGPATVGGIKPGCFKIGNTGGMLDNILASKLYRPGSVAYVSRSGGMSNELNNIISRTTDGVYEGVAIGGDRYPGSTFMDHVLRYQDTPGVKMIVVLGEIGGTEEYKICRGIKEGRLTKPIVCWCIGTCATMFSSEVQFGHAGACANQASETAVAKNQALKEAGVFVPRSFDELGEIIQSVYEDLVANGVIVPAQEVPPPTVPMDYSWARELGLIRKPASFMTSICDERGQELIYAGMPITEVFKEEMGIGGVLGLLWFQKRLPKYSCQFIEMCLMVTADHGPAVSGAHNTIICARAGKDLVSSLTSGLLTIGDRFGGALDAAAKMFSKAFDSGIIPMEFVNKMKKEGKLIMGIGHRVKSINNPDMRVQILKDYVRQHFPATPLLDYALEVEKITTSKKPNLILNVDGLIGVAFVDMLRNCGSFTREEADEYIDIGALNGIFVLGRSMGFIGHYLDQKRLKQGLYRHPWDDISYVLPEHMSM
Put plainly: Binding affinity to ACYL in human PC9 cells incubated for 1 hr by ABPP-SILAC assay. The assay is classed as cell-based. The method in brief:
as §2

Assay [7] has as its system PC-9. In words: Induction of ROS production in human PC9 cells at 0.25 and 0.5 uM incubated for 6 hrs by H2DCFDA dye-based fluorescence assay. The format is functional, cell-based. The method in brief:
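PC-9 cells at 2 × 10^4 per well, after 24 h treated with compound or DMSO for 6 h. Cells washed, given 1X ROS label in assay buffer for 45 min at 37 °C in the dark, fluorescence read at Ex/Em 495/529 nm as an end point. n = 3.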

Assay [8] concerns the target T1, Pyruvate kinase PKM. Put plainly: Binding affinity to PKM2 in human PC9 cells incubated for 1 hr by ABPP-SILAC assay. The assay is classed as cell-based. The method in brief:
as §2

T1 sequence (P14618 2-531 limits assumed): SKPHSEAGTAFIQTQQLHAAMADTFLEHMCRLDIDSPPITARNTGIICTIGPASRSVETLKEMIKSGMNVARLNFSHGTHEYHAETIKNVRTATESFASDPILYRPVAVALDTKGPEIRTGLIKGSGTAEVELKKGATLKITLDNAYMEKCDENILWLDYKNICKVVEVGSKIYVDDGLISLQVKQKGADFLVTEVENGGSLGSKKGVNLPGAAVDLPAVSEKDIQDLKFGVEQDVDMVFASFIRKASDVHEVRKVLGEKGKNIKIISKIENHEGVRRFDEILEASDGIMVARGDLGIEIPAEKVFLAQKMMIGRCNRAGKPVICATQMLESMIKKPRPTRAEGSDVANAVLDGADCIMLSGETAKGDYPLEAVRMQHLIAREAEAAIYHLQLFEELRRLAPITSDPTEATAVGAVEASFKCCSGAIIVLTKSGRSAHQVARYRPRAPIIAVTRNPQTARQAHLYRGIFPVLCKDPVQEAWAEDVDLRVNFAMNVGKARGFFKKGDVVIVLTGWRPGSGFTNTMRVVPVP

The term IC50 denotes the concentration needed to halve the response being measured. Regarding `C#CC(=O)Nc1ccc(-n2nc(CCC(=O)NC)cc2-c2ccc(-c3ccc(C(F)(F)F)cc3)cc2)cc1`, the half-maximal inhibitory concentration (IC50) in the assay on NCI-H157 is more than 2 µM; in the assay on NCI-H460 it was 1.5 µM. For the same compound, the result (in [1]; in assay [4]; on Pyruvate kinase PKM [5]; in assay [6]; on Pyruvate kinase PKM [8]) was Active. Moreover, the inhibition result at Pyruvate kinase PKM [2] is “Dose-dependent effect”. Further, the Activity result in the assay on PC-9 [3] was “Dose-dependent effect”. For the same compound, the result with PC-9 [7] was inactive.
